The values that follow come from ChEMBL document CHEMBL4842312, “Phenoxazine nucleoside derivatives with a multiple activity against RNA and DNA viruses” (Eur J Med Chem, 2021).

Type in all cases: functional, organism-based
Test [1] has as its system Tick-borne encephalitis virus. Briefly: Antiviral activity against Tick-borne encephalitis virus infected in PEK cells assessed as reduction in viral plaque formation incubated for 1 hr by Reed-Muench method.
For test [2], the system named is Human alphaherpesvirus 3. In words: Antiviral activity against thymidine kinase deficient Varicella zoster virus infected in HEL cells assessed as reduction in viral plaque formation incubated for 2 hrs. The settings on record: Human alphaherpesvirus 3, HEL. An outline of the steps: (§1)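 Confluent HEL cultures received 100 CCID50 or 20 PFU of virus, with 2 h adsorption before inoculum removal. Cells were then incubated with compound from 100 μM downward. Cytopathicity or plaques were scored once untreated infected controls reached completion.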

Test [3] deals with Human alphaherpesvirus 3. Briefly: Antiviral activity against wild type Varicella zoster virus infected in HEL cells assessed as reduction in viral plaque formation incubated for 2 hrs. The settings on record: Human alphaherpesvirus 3, HEL. The gist of the method:
as §1

As to `COc1ccc(C(OC[C@H]2O[C@@H](n3cc4c(nc3=O)Nc3ccccc3O4)C[C@@H]2O)(c2ccccc2)c2ccc(OC)cc2)cc1`, the EC50 (as a rule, the concentration at which the effect is half-maximal) in test [1] worked out at 400 nM.
For `O=c1nc2c(cn1[C@H]1C[C@H](O)[C@@H](CO)O1)Oc1ccccc1N2`, the EC50 is 10 µM in the test on Human alphaherpesvirus 3 [2] and 60 nM in the test on Human alphaherpesvirus 3 [3].
